Measurements: publication PMC4110911 (Bioorganic & medicinal chemistry letters, 2014)

Experiments:
[1] = system: PKC; experiment: PepTag non-radioactive PKC assay; format: biochemical; conditions: read-out: IC50 value, PKC; mean ± standard deviation, triplicate
[2] = system: liver transaminases, aspartate aminotransferase (AST) and alanine transaminase (ALT); experiment: Plasma liver transaminase; format: in vivo; conditions: mice, 5 mg/kg daily by oral gavage for 75 days, vs control mice
[3] = Distribution of compound in tissues and plasma after chronic oral administration; format: in vivo; conditions: CD1 mice, oral gavage 5 mg/Kg daily for 75 days, n = 4
In short: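 CD1 mice: four treated, two untreated. Test compound was given by oral gavage at 5 mg/Kg once daily for 75 days. Brain, pancreas, liver, kidney, lung and plasma were then assayed for the compound by a previously reported procedure. Levels are in µM as mean ± standard deviation; ND = not detectable.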

Structure (SMILES)	IC50 [1] [µM]	ALT enzyme activity in plasma [2]	AST enzyme activity in plasma [2]	Concentration of 3, Kidney [3] [µM]	Concentration of 3, Liver [3] [µM]	Concentration of 3, Pancreases [3] [µM]	Concentration of 3, Plasma [3] [µM]
COc1cc(NCc2cccc3cccnc23)c2nccc(C)c2c1Oc1cccc(C(F)(F)F)c1 [Compound 7]	400 ± 13.7						
COc1cc(NCc2ccc(O)cc2)c2nccc(C)c2c1Oc1cccc(C(F)(F)F)c1 [Compound 3]	240 ± 21.2	No significant difference	No significant difference	16.1 ± 2.1	7.1 ± 0.6	26.5 ± 6.6	4.5 ± 0.3
